In ChEMBL document CHEMBL1799956, “Convergent synthesis and biological evaluation of 2-amino-4-(3',4',5'-trimethoxyphenyl)-5-aryl thiazoles as microtubule targeting agents” (J Med Chem, 2011):
Active and inactive are the calls of the source. The rule behind the calls is not given here.

Columns and labels:
HeLa [1] = test: Induction of apoptosis in human HeLa cells assessed activation of caspase 9 at […] after 24 hrs by Western blot analysis; type: functional, cell-based
Outline: (§1)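 Treated HeLa whole-cell lysates separated by SDS-PAGE and immunoblotted for PARP cleavage, Bcl-2, Bax, pro-caspase-9 and pro-caspase-2.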

HeLa [2] = test: Induction of apoptosis in human HeLa cells assessed activation of caspase 9 at 10 to 100 nM after 48 hrs by Western blot analysis
Jurkat [3] = test: Cell cycle arrest in human Jurkat cells assessed as decrease of cell population at G1 phase at 1 to 100 nM after 48 hrs using propidium iodide staining by flow cytometry; type: functional, cell-based
HeLa [4] = test: Induction of apoptosis in human HeLa cells assessed as decrease in Bax expression at […] after 48 hrs by Western blot analysis; type: functional, cell-based; outline: as §1
HeLa [5] = test: Induction of apoptosis in human HeLa cells assessed as increase in phospho-gammaH2AX expression at […] after 48 hrs by Western blot analysis; type: functional, cell-based
Outline: (§2)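 HeLa treated for 24 or 48 h; whole-cell lysates run on SDS-PAGE and blotted for phospho-γH2AX (Ser139).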

Jurkat [6] = test: Cell cycle arrest in human Jurkat cells assessed as decrease of cell population at S phase at 100 nM after 24 hrs using propidium iodide staining by flow cytometry; type: functional, cell-based
HeLa [7] = test: Antiproliferative activity against human HeLa cells assessed as growth inhibition after 72 hrs by MTT assay; type: functional, cell-based
Jurkat [8] = test: Induction of apoptosis in human Jurkat cells assessed as multinucleation at 10 uM after 24 to 48 hrs using Giemsa's staining by microscopic analysis; type: functional, cell-based
Outline: (§3)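 Giemsa staining, then light-microscope examination of cell morphology. HeLa and Jurkat cells were exposed to compound for 24 and 48 h. Magnification 60×.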

HeLa [9] = test: Induction of morphological changes in human HeLa cells assessed as effect on arrangement and amount of F-actin at 100 nM after 24 hrs using phalloidintetramethylrhodamine B isothiocyanate staining by microscopy; type: functional, cell-based
Outline: (§4)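 HeLa cells were incubated with compound for 24 h. F-actin was stained with a phalloidin–tetramethylrhodamine B isothiocyanate conjugate and nuclei were counterstained with DAPI. Cells were then examined by fluorescence microscopy.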

Tubulin (Homo sapiens) [10] = molecular target: T1, Tubulin (Homo sapiens) (UniProt P68371+Q9H4B7+P0DPH7+P68366+Q13509+Q71U36+P04350+Q3ZCM7+P07437+P68363+Q9BQE3+Q6PEY2+Q13885+Q9BVA1+Q9BUF5); test: Induction of microtubule disassembly in human HeLa cells assessed as complete loss of microtubules at 100 nM after 48 hrs using DAPI-staining by fluorescence microscopy; type: cell-based
Outline: (§5)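 HeLa cells were exposed to 10 or 100 nM compound for 24 or 48 h, then fixed. Microtubules were stained with FITC-conjugated anti-β-tubulin antibody and imaged by confocal/fluorescence microscopy at 60× magnification.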

HeLa [11] = test: Cell cycle arrest in human HeLa cells assessed as decrease of cell population at G1 phase at 1 to 100 nM after 24 hrs using propidium iodide staining by flow cytometry; type: functional, cell-based
HeLa [12] = test: Induction of morphological changes in human HeLa cells assessed as effect on arrangement and amount of F-actin at 10 nM after 24 hrs using phalloidintetramethylrhodamine B isothiocyanate staining by microscopy; type: functional, cell-based; outline: as §4
HeLa [13] = test: Induction of apoptosis in human HeLa cells assessed as increase in mitochondrial ROS production at 100 nM after 48 hrs using H2DCFDA staining by flow cytometry; type: functional, cell-based
HeLa [14] = test: Induction of apoptosis in human HeLa cells assessed as reduction in p21 expression at 10 to 100 nM after 24 hrs by Western blot analysis
HeLa [15] = test: Cell cycle arrest in human HeLa cells assessed as decrease of cell population at S phase at 100 nM after 24 hrs using propidium iodide staining by flow cytometry; type: functional, cell-based
Jurkat [16] = test: Induction of apoptosis in human Jurkat cells assessed as formation of large cytoplasmic vacuoles at 10 uM after 24 to 48 hrs using Giemsa's staining by microscopic analysis; type: functional, cell-based; outline: as §3
HeLa [17] = test: Induction of cell cycle arrest at G2/M phase in human HeLa cells assessed as increase in cyclin B1 expression at 10 to 100 nM by Western blot analysis; type: functional, cell-based; conditions: TDE = time-dependent effect
Outline: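 Immunoblot of HeLa lysates after 24 or 48 h of compound treatment at the indicated concentrations. Probed for cyclin B1, p-Cdc2 Y15 and Cdc25c. Slower-migrating Cdc25c bands were taken as a change in phosphorylation.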

HeLa [18] = test: Cell cycle arrest in human HeLa cells assessed as increase of cell population at G2/M phase after 24 hrs using propidium iodide staining by flow cytometry; type: functional, cell-based
HeLa [19] = test: Induction of apoptosis in human HeLa cells assessed as increase in phospho-gammaH2AX expression at […] after 24 hrs by Western blot analysis; type: functional, cell-based; outline: as §2
HT-29 = test: Antiproliferative activity against human HT-29 cells assessed as growth inhibition after 72 hrs by MTT assay; type: functional, cell-based; conditions: HT-29, 72 h
LoVo [20] = test: Antiproliferative activity against human doxorubicin-resistant LoVo cells overexpressing P-gp assessed as growth inhibition after 72 hrs by MTT assay; type: functional, cell-based
K562 = test: Antiproliferative activity against human K562 cells assessed as growth inhibition after 72 hrs by MTT assay; type: functional, cell-based; conditions: K562, 72 h
LoVo [21] = test: Fold resistance, ratio of IC50 for human doxorubicin-resistant LoVo cells overexpressing P-gp to IC50 for human LoVo cells; type: functional
Outline: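 Fold resistance taken as the ratio of IC50 in the resistant line to IC50 in the parental line, each IC50 from dose-response curves of at least three independent experiments.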

Tubulin (Homo sapiens) [22] = molecular target: T1, Tubulin (Homo sapiens); test: Induction of microtubule disassembly with spherical morphology in human HeLa cells at 10 nM after 48 hrs using DAPI-staining by fluorescence microscopy; type: cell-based; outline: as §5
HeLa [23] = test: Induction of apoptosis in human HeLa cells assessed activation of caspase 2 at 10 to 100 nM after 48 hrs by Western blot analysis
Jurkat [24] = test: Cell cycle arrest in human Jurkat cells assessed as decrease of cell population at G1 phase at 1 to 100 nM after 24 hrs using propidium iodide staining by flow cytometry; type: functional, cell-based
HeLa [25] = test: Induction of apoptosis in human HeLa cells assessed as abnormal mitotic figures at 10 uM after 24 to 48 hrs using Giemsa's staining by microscopic analysis; type: functional, cell-based
Outline: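 HeLa treated 48 h, Giemsa stained and examined by light microscopy at 60× magnification.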

Jurkat [26] = test: Cell cycle arrest in human Jurkat cells assessed as increase of cell population at G2/M phase at 1 to 100 nM after 48 hrs using propidium iodide staining by flow cytometry; type: functional, cell-based
[27] = Antiproliferative activity against human vinblastine-resistant CEM/VBL100 cells overexpressing P-gp assessed as growth inhibition after 72 hrs by MTT assay; type: functional, cell-based; conditions: CEM/VBL100, 72 h
Jurkat [28] = test: Cell cycle arrest in human Jurkat cells assessed as increase of cell population at G2/M phase after 24 hrs using propidium iodide staining by flow cytometry; type: functional, cell-based
Jurkat [29] = test: Induction of apoptosis in human Jurkat cells assessed as formation of large cells at 100 uM after 24 to 48 hrs using Giemsa's staining by microscopic analysis; type: functional, cell-based; outline: as §3

Question: Which Activity (HeLa [1]) does the source give for `CCOc1ccc(-c2sc(N)nc2-c2cc(OC)c(OC)c(OC)c2)cc1` here?
Answer: inactive

Question: And the Activity (HeLa [2])?
Answer: inactive

Question: What about the Activity (Jurkat [3]) of the same molecule?
Answer: Active

Question: And the Activity (HeLa [4])?
Answer: Active

Question: And the Activity (HeLa [5])?
Answer: Active

Question: And the Activity (Jurkat [6])?
Answer: Active

Question: What about the IC50 (HeLa [7]) of the same molecule?
Answer: 0.03 nM

Question: What about the Activity (Jurkat [8]) of the same molecule?
Answer: Active

Question: And the Activity (HeLa [9])?
Answer: Active

Question: And the Activity (Tubulin (Homo sapiens) [10])?
Answer: Active

Question: And the Activity (HeLa [11])?
Answer: Active

Question: What about the Activity (HeLa [12]) of the same molecule?
Answer: Active

Question: And the Activity (HeLa [13])?
Answer: Active

Question: What about the Activity (HeLa [14]) of the same molecule?
Answer: Active

Question: And the Activity (HeLa [15])?
Answer: Active

Question: And the Activity (Jurkat [16])?
Answer: Active

Question: And the Activity (HeLa [17])?
Answer: tde

Question: And the Activity (HeLa [18])?
Answer: Dose-dependent effect

Question: And the Activity (HeLa [19])?
Answer: Active

Question: What about the IC50 (HT-29) of the same molecule?
Answer: 38.2 nM

Question: What about the IC50 (LoVo [20]) of the same molecule?
Answer: 0.6 nM

Question: What about the IC50 (K562) of the same molecule?
Answer: 0.07 nM

Question: And the “Ratio IC50” value (LoVo [21])?
Answer: 0.9

Question: And the Activity (Tubulin (Homo sapiens) [22])?
Answer: Active

Question: And the Activity (HeLa [23])?
Answer: Active

Question: And the Activity (Jurkat [24])?
Answer: Active

Question: And the Activity (HeLa [25])?
Answer: Active

Question: And the Activity (Jurkat [26])?
Answer: Active

Question: What about the IC50 [27] of the same molecule?
Answer: 0.8 nM

Question: What about the Activity (Jurkat [28]) of the same molecule?
Answer: Dose-dependent effect

Question: What about the Activity (Jurkat [29]) of the same molecule?
Answer: Active
